# Measurements: PubChem BioAssay
# Activity calls are given as the source filed them.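 How the source made its calls, unless noted: active means viability at or under a set limit in both replicates, limit being median viability minus 3 SD (cut at about 48% in these data, passing the limit was not always enough); inconclusive means at or under the limit in just one replicate; inactive means at or above the limit in both replicates.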
# Key:
# [1] = Her2 expression decrease, cell viability multiplex – SKBR3 breast tumor cells, AlphaScreen, ATP viability, primary screen (AID 461;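 active means Her2 level under about 52% in both replicate screens, with viability over 70% of control, limit read from the data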;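 on Her2 level: lower value means less Her2 protein in the cells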;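 on viability: percent of carrier control wells set as 100% viability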); conditions: SKBR3 Her2 protein level, 18-24 h, measured here: SKBR3 viability, ATP luminescence, at 10 µM
# [2] = target: Receptor tyrosine-protein kinase erbB-2 (Homo sapiens) (UniProt P04626); experiment: as above; conditions: 18-24 h, at 10 µM, stronger effect = lower value
# Sequence of Receptor tyrosine-protein kinase erbB-2 (Homo sapiens) (P04626 whole entry, looked up): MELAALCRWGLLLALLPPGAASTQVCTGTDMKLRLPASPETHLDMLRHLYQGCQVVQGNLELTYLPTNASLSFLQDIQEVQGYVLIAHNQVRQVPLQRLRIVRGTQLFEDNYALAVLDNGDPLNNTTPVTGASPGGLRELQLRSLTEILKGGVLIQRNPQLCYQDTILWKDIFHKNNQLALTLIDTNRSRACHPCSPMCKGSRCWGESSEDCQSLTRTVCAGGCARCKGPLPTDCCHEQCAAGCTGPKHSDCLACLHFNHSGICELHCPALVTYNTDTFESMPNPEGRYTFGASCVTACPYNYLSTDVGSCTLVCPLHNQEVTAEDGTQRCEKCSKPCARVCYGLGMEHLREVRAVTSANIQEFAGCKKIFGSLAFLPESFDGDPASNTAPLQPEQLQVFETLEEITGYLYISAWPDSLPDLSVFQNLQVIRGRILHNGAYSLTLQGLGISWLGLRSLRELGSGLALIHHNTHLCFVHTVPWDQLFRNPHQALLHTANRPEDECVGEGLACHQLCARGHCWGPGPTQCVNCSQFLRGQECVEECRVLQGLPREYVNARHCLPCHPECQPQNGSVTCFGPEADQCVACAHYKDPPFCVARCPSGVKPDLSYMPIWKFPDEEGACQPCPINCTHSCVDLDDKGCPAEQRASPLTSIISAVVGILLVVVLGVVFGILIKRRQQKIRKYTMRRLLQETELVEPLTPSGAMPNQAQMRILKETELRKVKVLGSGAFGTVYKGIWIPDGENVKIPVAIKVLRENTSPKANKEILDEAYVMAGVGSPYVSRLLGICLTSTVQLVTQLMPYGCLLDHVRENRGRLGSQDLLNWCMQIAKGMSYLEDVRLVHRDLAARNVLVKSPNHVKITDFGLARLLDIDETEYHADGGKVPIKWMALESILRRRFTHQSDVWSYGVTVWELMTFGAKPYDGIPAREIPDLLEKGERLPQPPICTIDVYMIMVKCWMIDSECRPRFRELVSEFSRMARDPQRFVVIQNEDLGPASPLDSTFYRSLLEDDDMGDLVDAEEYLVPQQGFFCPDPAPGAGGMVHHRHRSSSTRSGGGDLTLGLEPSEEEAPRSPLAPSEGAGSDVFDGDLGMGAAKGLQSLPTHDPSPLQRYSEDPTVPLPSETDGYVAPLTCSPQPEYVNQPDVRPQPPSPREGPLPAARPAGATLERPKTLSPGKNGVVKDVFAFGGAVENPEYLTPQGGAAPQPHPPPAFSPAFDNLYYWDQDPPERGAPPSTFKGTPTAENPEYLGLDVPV
# [3] = reduced viability of SK-BR-3 breast cancer cells – cell-based, 24 h, human, pilot screen (AID 572;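 active means viability at or below 10% of carrier control in both of two separate runs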;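 further: compound exposure lasted between 18 and 24 h rather than exactly 24 h; 100% = carrier-treated control wells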); conditions: SK-BR-3 viability, CellTiter-Glo luminescence, at 10 µM, stronger effect = lower value
# [4] = HUVEC growth inhibition – cell-based, human, primary screen (AID 575;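 active means viability at or below 30% in both replicate assays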;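 further: 100% = median of untreated cell wells with 0.1% DMSO on each plate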); conditions: HUVEC proliferation, CellTiter-Glo luminescence, 72 h; at 10 µM; stronger effect = lower value
# How it was run: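 system = HUVEC primary cells | amount = 1250 cells/well | buffer or medium = supplemented EBM, 2% fetal bovine serum | dosing = single-point 10 µM, DMSO 0.1% final | times = 72 h compound incubation | detection = CTG luminescence | read-out = % viability relative to median vehicle-well signal on each plate | control set = vehicle and MePR control wells | format = collagen-coated 384-well format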
# [5] = H69AR cell proliferation blockers – human, duplicate replicates, primary screen (AID 580); conditions: H69AR lung tumor cells viability, ATP luminescence, 72 h; at 10 µM; stronger effect = lower value;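 further: 100% = mean luminescence of untreated wells and 0% = no signal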
# [6] = MRP1 drug-resistance reversers in H69AR cells – cell-based, doxorubicin co-treatment, pilot screen (AID 601;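 active means viability loss from added drug above about 55%, and viability with drug at most 40%, in both replicates, limit read from the data, passing the limit was not always enough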); conditions: CellTiter-Glo, 72 h, at 10 µM; for differential viability (reversal): stronger effect = higher value
# [7] = yeast transport mutant growth inhibition pilot in 384-well plates, post-Golgi transport modulator project (AID 636; in the data active means inhibition above about 31%); conditions: absorbance 615 nm, about 18 h, stronger effect = higher value
# [8] = growth suppression of yeast trafficking mutant, preliminary HTS, modulators of trafficking downstream of Golgi apparatus project, 1536-format plate, OD 615 nm (AID 637; in the data active means inhibition above about 30%); conditions: yeast transport mutant growth, absorbance 615 nm, 18 h; stronger effect = higher value
# [9] = H69AR cells + 2 uM doxorubicin, measured here: viability with 2 uM doxorubicin, stronger effect = lower value
# [10] = H69AR cells, compound alone cytotoxicity
Structure (SMILES),viability [1] [%],Her2 level [2],viability [3],viability [4],viability [5],differential viability (reversal) ([6]; H69AR cells + 2 uM doxorubicin),"viability [6, 9] [%]","viability [6, 10] [%]",inhibition [7],inhibition [8]
c1ccc(-n2c(Sc3cnccn3)nnc2-c2cccs2)cc1,114,109% (inactive),114% (inactive),89.1% (inactive),95.8% (inactive),7.33% (inactive),88.5,95.8,-5.41% (inactive),-3.49% (inactive)
O=C(Nc1cccnc1)c1cccc(NC(=O)c2ccco2)c1,97.5,85% (inactive),97.5% (inactive),94.4% (inactive),89.9% (inactive),0.575% (inactive),89.3,89.9,-1.56% (inactive),4.1% (inactive)
O=C(NCCC1=CCCCC1)N[C@@H](Cc1ccccc1)C(=O)O,104,114% (inactive),104% (inactive),100% (inactive),108% (inactive),14.2% (inactive),93.5,108,0.13% (inactive),0.16% (inactive)
Cc1c(C2Nc3ccccc3NC3=C2C(=O)CC(C)(C)C3)cnn1C (stereo not given),112,107% (inactive),112% (inactive),93% (inactive),89.2% (inactive),0.765% (inactive),88.4,89.2,-4.38% (inactive),-5.87% (inactive)
CCC1CCCCN1S(=O)(=O)c1ccc(C(=O)Nc2nnc(-c3cccs3)o2)cc1 (stereo not given),79.5,91.5% (inactive),79.5% (inactive),3.2% (active),16.7% (active),-28.1% (inactive),44.9,16.7,-8.68% (inactive),9.64% (inactive)
CCSc1nc2c(c(=O)n1CC)SC(C)C2 (stereo not given),102,86.5% (inactive),102% (inactive),111% (inactive),94.1% (inactive),6.39% (inactive),87.7,94.1,-5.47% (inactive),6.07% (inactive)
O=C(OCC#CCSc1nnc(-c2ccncc2)o1)c1cccs1,118,102% (inactive),118% (inactive),88.2% (inactive),82% (inactive),-1.25% (inactive),83.3,82,-4.67% (inactive),1.43% (inactive)
